Active and inactive are the calls of the source. The rule behind the calls is not given here.
Assays:
Acetylcholinesterase = molecular target: T1, Acetylcholinesterase (Rattus norvegicus, UniProt P37136); experiment: Inhibition of AchE in rat cortex by Ellman's method
T1 sequence (P37136 whole entry): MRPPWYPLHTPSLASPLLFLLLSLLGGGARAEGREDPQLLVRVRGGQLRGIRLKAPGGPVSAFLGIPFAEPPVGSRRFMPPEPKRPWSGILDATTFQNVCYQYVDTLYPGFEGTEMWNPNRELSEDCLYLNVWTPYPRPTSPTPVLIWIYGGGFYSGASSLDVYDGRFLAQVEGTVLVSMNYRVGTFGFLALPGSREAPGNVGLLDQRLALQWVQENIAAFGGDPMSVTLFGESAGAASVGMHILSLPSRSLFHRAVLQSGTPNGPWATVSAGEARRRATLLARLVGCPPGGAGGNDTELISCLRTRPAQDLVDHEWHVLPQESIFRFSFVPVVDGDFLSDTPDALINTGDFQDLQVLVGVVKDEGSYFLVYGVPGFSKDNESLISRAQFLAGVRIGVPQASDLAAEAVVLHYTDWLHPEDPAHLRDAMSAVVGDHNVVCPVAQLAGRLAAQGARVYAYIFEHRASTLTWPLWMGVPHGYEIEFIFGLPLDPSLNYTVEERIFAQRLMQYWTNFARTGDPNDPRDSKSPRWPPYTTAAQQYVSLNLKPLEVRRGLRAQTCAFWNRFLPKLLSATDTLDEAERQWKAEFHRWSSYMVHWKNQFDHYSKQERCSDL

Rattus norvegicus = organism: Rattus norvegicus; experiment: Selectivity ratio of IC50 for BuchE in rat serum to IC50 for AchE in rat cortex; type: cell-free
Procedure, shortened: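 IC50 ratio from modified Ellman assays. BuChE from rat serum with butyrylthiocholine iodide. AChE from rat cortex homogenate, preincubated with isoOMPA (0.04 mmol/L) to block BuChE, with acetylthiocholine iodide. Each mixture held enzyme source, sodium phosphate buffer pH 7.4 and compound at different concentrations, incubated 37 °C for 15 min.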

Butyrylcholinesterase = Butyrylcholinesterase (Rattus norvegicus, UniProt Q9JKC1); experiment: Inhibition of BuchE in rat serum by Ellman's method; type: cell-free
Butyrylcholinesterase, sequence (Q9JKC1 whole entry): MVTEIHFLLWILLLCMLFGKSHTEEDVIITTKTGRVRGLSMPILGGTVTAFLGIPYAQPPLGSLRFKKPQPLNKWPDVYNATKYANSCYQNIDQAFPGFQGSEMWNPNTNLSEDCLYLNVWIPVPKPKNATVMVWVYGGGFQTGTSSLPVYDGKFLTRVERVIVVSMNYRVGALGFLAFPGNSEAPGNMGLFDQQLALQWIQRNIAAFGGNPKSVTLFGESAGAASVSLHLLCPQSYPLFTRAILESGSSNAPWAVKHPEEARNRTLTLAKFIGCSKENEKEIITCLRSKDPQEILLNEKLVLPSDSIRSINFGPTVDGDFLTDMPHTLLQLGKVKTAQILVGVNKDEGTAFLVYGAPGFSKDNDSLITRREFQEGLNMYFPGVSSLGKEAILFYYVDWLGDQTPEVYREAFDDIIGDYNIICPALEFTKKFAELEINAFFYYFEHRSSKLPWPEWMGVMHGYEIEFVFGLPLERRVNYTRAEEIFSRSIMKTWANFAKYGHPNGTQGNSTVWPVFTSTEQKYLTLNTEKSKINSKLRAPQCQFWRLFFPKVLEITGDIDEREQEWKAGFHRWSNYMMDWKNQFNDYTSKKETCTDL
Procedure, shortened: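 Modified Ellman assay with rat serum as BuChE source. Mixture of butyrylthiocholine iodide, sodium phosphate buffer pH 7.4, serum and tested compound at different concentrations, incubated 37 °C for 15 min.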

PC-12 [1] = experiment: Neuroprotective activity in rat PC12 cells assessed as inhibition of H2O2-induced neurotoxicity at 0.1 uM after 2 hrs by MTT assay; type: functional, cell-based
Procedure, shortened: (§1)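 Undifferentiated PC12 cells were seeded at 5000 cells/well and cultured at 37 °C under 5% CO2. They were left to attach for 1 day before […] was added. 2 h later the cells were exposed to H2O2. Viability was read by MTT (0.25 mg/mL final, 4 h), with formazan dissolved in DMSO and OD read at 570 nm.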

PC-12 [2] = experiment: Neuroprotective activity against rat PC12 cells assessed as inhibition of H2O2-induced neurotoxicity at 0.5 uM after 2 hrs by MTT assay; type: functional, cell-based; procedure, shortened: as §1

Structure (SMILES) | IC50 (Acetylcholinesterase) [nM] | Ratio IC50 (Rattus norvegicus) | IC50 (Butyrylcholinesterase) [nM] | Activity (PC-12 [1]) | Activity (PC-12 [2])
COc1cc2c(cc1OC)C(=O)C(Oc1cccc(C(=O)CCN3CCCC3)c1)C2 (stereo not given) | 832 | 13.3 | 11100 | – | –
COc1cc2c(cc1OC)C(=O)C(Oc1ccc(C(=O)CN3CCCC3)cc1)C2 (stereo not given) | 240 | 7.2 | 1720 | – | –
COc1cc2c(cc1OC)C(=O)C(CC1CCN(Cc3ccccc3)CC1)C2 (stereo not given) | – | – | – | Active | Active
COc1cc2c(cc1OC)C(=O)C(Oc1ccc(C(=O)CCN3CCCC3)cc1)C2 (stereo not given) | 4.16 | 1450 | 6040 | – | –
COc1cc2c(cc1OC)C(=O)C(Oc1ccc(CCCN3CCCCC3)cc1)C2 (stereo not given) | 640 | 4.36 | 2790 | – | –
CCN(CC)CCC(=O)c1ccc(OC2Cc3cc(OC)c(OC)cc3C2=O)cc1 (stereo not given) | 0.78 | 1950 | 1520 | Active | Active
COc1cc2c(cc1OC)C(=O)C(Oc1ccc(CCN3CCCCC3)cc1)C2 (stereo not given) | 50.2 | 102 | 5110 | – | –
COc1cc2c(cc1OC)C(=O)C(Oc1ccc(C(=O)CCCN3CCCCC3)cc1)C2 (stereo not given) | 529 | 17 | 8970 | – | –
CCN(CC)CC(=O)c1ccc(OC2Cc3cc(OC)c(OC)cc3C2=O)cc1 (stereo not given) | 280 | 8.7 | 2430 | – | –
CCN(C)CCc1ccc(OC2Cc3cc(OC)c(OC)cc3C2=O)cc1 (stereo not given) | 51.6 | 427 | 22000 | – | –
COc1cc2c(cc1OC)C(=O)C(Oc1ccc(C(=O)CCN3CCCCC3)cc1)C2 (stereo not given) | 17.3 | 187 | 3240 | – | –
CCN(C)CCc1cccc(OC2Cc3cc(OC)c(OC)cc3C2=O)c1 (stereo not given) | 710 | 12.2 | 8650 | – | –
CCN(C)CCC(=O)c1ccc(OC2Cc3cc(OC)c(OC)cc3C2=O)cc1 (stereo not given) | 1.85 | 2440 | 4510 | – | –
COc1cc2c(cc1OC)C(=O)C(Oc1ccc(CCN3CCCC3)cc1)C2 (stereo not given) | 37.3 | 816 | 30400 | – | –
CCN(CC)CCc1ccc(OC2Cc3cc(OC)c(OC)cc3C2=O)cc1 (stereo not given) | 42.1 | 394 | 16600 | – | –
CCN(C)CCCC(=O)c1ccc(OC2Cc3cc(OC)c(OC)cc3C2=O)cc1 (stereo not given) | 37.6 | 715 | 26900 | – | –
COc1cc2c(cc1OC)C(=O)C(Oc1ccc(CCCCN3CCCC3)cc1)C2 (stereo not given) | 415 | 7.76 | 3220 | – | –
CCN(CC)CCc1cccc(OC2Cc3cc(OC)c(OC)cc3C2=O)c1 (stereo not given) | 2090 | 5.31 | 11100 | – | –
CCN(CC)CCC(=O)c1cccc(OC2Cc3cc(OC)c(OC)cc3C2=O)c1 (stereo not given) | 2370 | 0.64 | 1520 | – | –
COc1cc2c(cc1OC)C(=O)C(Oc1cccc(CCN3CCCC3)c1)C2 (stereo not given) | 1770 | 8.69 | 15400 | – | –
COc1cc2c(cc1OC)C(=O)C(Oc1ccc(C(=O)CCCN3CCCC3)cc1)C2 (stereo not given) | 62 | 47.2 | 2930 | – | –
CCN(CC)CCCCc1ccc(OC2Cc3cc(OC)c(OC)cc3C2=O)cc1 (stereo not given) | 481 | 6.77 | 3260 | – | –
CCN(CC)CCCC(=O)c1ccc(OC2Cc3cc(OC)c(OC)cc3C2=O)cc1 (stereo not given) | 40.6 | 927 | 37700 | – | –
COc1cc2c(cc1OC)C(=O)C(Oc1cccc(CCN3CCCCC3)c1)C2 (stereo not given) | 1550 | 4.52 | 7000 | – | –
CCN(C)CC(=O)c1ccc(OC2Cc3cc(OC)c(OC)cc3C2=O)cc1 (stereo not given) | 31.6 | 18.6 | 588 | – | –
COc1cc2c(cc1OC)C(=O)C(Oc1ccc(C(=O)CN3CCCCC3)cc1)C2 (stereo not given) | 364 | 4.57 | 1660 | – | –
COc1cc2c(cc1OC)C(=O)C(Oc1ccc(CCCN3CCCC3)cc1)C2 (stereo not given) | 209 | 11.2 | 2340 | – | –
CCN(CC)CCCc1ccc(OC2Cc3cc(OC)c(OC)cc3C2=O)cc1 (stereo not given) | 277 | 14.4 | 3990 | – | –
